Data: ChEMBL document CHEMBL4152228, “Structural-based design, synthesis, and antitumor activity of novel alloxazine analogues with potential selective kinase inhibition” (Eur J Med Chem, 2018)

How the values were obtained:
[1] = Antiproliferative activity against human WM793B cells after 72 hrs by MTT assay; format: functional, cell-based
In short: (§1)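 MTT viability assay. Cells grown in RPMI-1640 with 10% heat-inactivated FBS, L-glutamine and 1% penicillin/streptomycin, used within 20 passages. Seeded at 5×10^3 cells/well, left overnight at 37 °C, then exposed to final concentrations of 0.005–50 µM (0.1% DMSO) for up to 72 h. MTT added for 3 h, formazan dissolved in DMSO, absorbance read at 550 nm. IC50 derived relative to untreated controls.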

MCF7 [2] = assay: Induction of apoptosis in human MCF7 cells assessed as early apoptotic cells at 1 uM after 72 hrs by annexin V-FITC/propidium iodide staining-based flow cytometric method (reference value: 9%); format: functional
MCF7 [3] = assay: Induction of apoptosis in human MCF7 cells assessed as late apoptotic cells at 1 uM after 72 hrs by annexin V-FITC/propidium iodide staining-based flow cytometric method (reference value: 2.6%); format: functional
MCF7 [4] = assay: Induction of apoptosis in human MCF7 cells assessed as viable cells at 10 uM after 72 hrs by annexin V-FITC/propidium iodide staining-based flow cytometric method (reference value: 76%); format: functional; details: MCF7, 72 h, read-out: Activity
HCT-116 = assay: Antiproliferative activity against human HCT116 cells after 72 hrs by MTT assay; format: functional, cell-based; details: HCT-116, 72 h; in short: as §1
MCF7 [5] = assay: Induction of apoptosis in human MCF7 cells assessed as late apoptotic cells at 5 uM after 72 hrs by annexin V-FITC/propidium iodide staining-based flow cytometric method (reference value: 2.6%); format: functional
MCF7 [6] = assay: Induction of apoptosis in human MCF7 cells assessed as early apoptotic cells at 10 uM after 72 hrs by annexin V-FITC/propidium iodide staining-based flow cytometric method (reference value: 9%); format: functional
MCF7 [7] = assay: Induction of apoptosis in human MCF7 cells assessed as necrotic cells at 1 uM after 72 hrs by annexin V-FITC/propidium iodide staining-based flow cytometric method (reference value: 12.6%); format: functional
K562 = assay: Antiproliferative activity against human K562 cells after 72 hrs by MTT assay; format: functional, cell-based; details: K562, 72 h
MCF7 [8] = assay: Induction of apoptosis in human MCF7 cells assessed as increase of late apoptotic cells at 10 uM after 72 hrs by annexin V-FITC/propidium iodide staining-based flow cytometric method relative to control; format: functional
In short: (§2)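 MCF-7 cells treated 72 h at final 1, 5, 10 µM, then annexin V-FITC/PI stained in pH 7.4 HEPES binding buffer and analysed by flow cytometry. Early or late apoptotic cell fraction expressed as percent change versus vehicle control: (sample − control)/control × 100. Triplicates.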

MCF7 [9] = assay: Antiproliferative activity against human MCF7 cells after 72 hrs by MTT assay; format: functional, cell-based; details: MCF7, 72 h; in short: as §1
MCF7 [10] = assay: Induction of apoptosis in human MCF7 cells assessed as necrotic cells at 5 uM after 72 hrs by annexin V-FITC/propidium iodide staining-based flow cytometric method (reference value: 12.6%); format: functional
MCF7 [11] = assay: Induction of apoptosis in human MCF7 cells assessed as viable cells at 5 uM after 72 hrs by annexin V-FITC/propidium iodide staining-based flow cytometric method (reference value: 76%); format: functional; details: MCF7, 72 h, read-out: Activity
MCF7 [12] = assay: Induction of apoptosis in human MCF7 cells assessed as early apoptotic cells at 5 uM after 72 hrs by annexin V-FITC/propidium iodide staining-based flow cytometric method (reference value: 9%); format: functional
MCF7 [13] = assay: Induction of apoptosis in human MCF7 cells assessed as necrotic cells at 10 uM after 72 hrs by annexin V-FITC/propidium iodide staining-based flow cytometric method (reference value: 12.6%); format: functional
MCF7 [14] = assay: Induction of apoptosis in human MCF7 cells assessed as late apoptotic cells at 10 uM after 72 hrs by annexin V-FITC/propidium iodide staining-based flow cytometric method (reference value: 2.6%); format: functional
MCF7 [15] = assay: Induction of apoptosis in human MCF7 cells assessed as increase of early apoptotic cells at 1 uM after 72 hrs by annexin V-FITC/propidium iodide staining-based flow cytometric method relative to control; format: functional
A2780 = assay: Antiproliferative activity against human A2780 cells after 72 hrs by MTT assay; format: functional, cell-based; details: A2780, 72 h; in short: as §1
MCF7 [16] = assay: Induction of apoptosis in human MCF7 cells assessed as viable cells at 1 uM after 72 hrs by annexin V-FITC/propidium iodide staining-based flow cytometric method (reference value: 76%); format: functional; details: MCF7, 72 h, read-out: Activity
[17] = biological target: Fibroblast growth factor receptor 1 (Homo sapiens) (UniProt P11362); assay: Inhibition of FGFR1 (unknown origin) at 10 uM by [33P]-ATP radiometric assay
In short: (§3)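 Radiometric kinase profiling: purified recombinant kinase (~10–50 nM final) with substrate, assay buffer and compound at 10 µM (control 10% DMSO). Started with 33P-ATP (50 µM stock, 0.8 µCi), run 30 min at ambient temperature, then spotted onto P81 phosphocellulose and washed in 1% phosphoric acid. Scintillation counted, no-substrate blank subtracted, single measurement, result given as % change versus control.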

[18] = biological target: Mitogen-activated protein kinase 8 (Homo sapiens) (UniProt P45983); assay: Inhibition of JNK1 (unknown origin) at 10 uM by [33P]-ATP radiometric assay; in short: as §3
[19] = biological target: Mast/stem cell growth factor receptor Kit (Homo sapiens) (UniProt P10721); assay: Inhibition of c-KIT (unknown origin) at 10 uM by [33P]-ATP radiometric assay
In short: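 Radiometric kinase profiling: purified recombinant kinase (~10–50 nM final) with substrate, assay buffer and compound at 10 µM (control 10% DMSO). Started with 33P-ATP (50 µM stock, 0.8 µCi), run 30 min at ambient temperature, then spotted onto P81 phosphocellulose and washed in 1% phosphoric acid.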

[20] = biological target: Activin receptor type-2A (Homo sapiens) (UniProt P27037); assay: Inhibition of ACVR2A (unknown origin) at 10 uM by [33P]-ATP radiometric assay; in short: as §3
[21] = biological target: Calcium/calmodulin-dependent protein kinase type 1 (Homo sapiens) (UniProt Q14012); assay: Inhibition of CAMK1 (unknown origin) at 10 uM by [33P]-ATP radiometric assay; in short: as §3
[22] = biological target: Receptor tyrosine-protein kinase erbB-2 (Homo sapiens) (UniProt P04626); assay: Inhibition of HER2 (unknown origin) at 10 uM by [33P]-ATP radiometric assay; in short: as §3
[23] = biological target: Mitogen-activated protein kinase 3 (Homo sapiens) (UniProt P27361); assay: Inhibition of ERK1 (unknown origin) at 10 uM by [33P]-ATP radiometric assay; in short: as §3
[24] = biological target: Hepatocyte growth factor receptor (Homo sapiens) (UniProt P08581); assay: Inhibition of MET (unknown origin) at 10 uM by [33P]-ATP radiometric assay; in short: as §3
[25] = biological target: Focal adhesion kinase 1 (Homo sapiens) (UniProt Q05397); assay: Inhibition of FAK (unknown origin) at 10 uM by [33P]-ATP radiometric assay; in short: as §3
[26] = biological target: Protein kinase C beta type (Homo sapiens) (UniProt P05771); assay: Inhibition of PCK-beta2 (unknown origin) at 10 uM by [33P]-ATP radiometric assay; in short: as §3
[27] = biological target: Vascular endothelial growth factor receptor 1 (Homo sapiens) (UniProt P17948); assay: Inhibition of FLT1 (unknown origin) at 10 uM by [33P]-ATP radiometric assay; in short: as §3
[28] = biological target: Cyclin-dependent kinase 16 (Homo sapiens) (UniProt Q00536); assay: Inhibition of CDK16 (unknown origin) at 10 uM by [33P]-ATP radiometric assay; in short: as §3
[29] = biological target: Epidermal growth factor receptor (Homo sapiens) (UniProt P00533); assay: Inhibition of EGFR (unknown origin) at 10 uM by [33P]-ATP radiometric assay; in short: as §3
[30] = biological target: Calcium/calmodulin-dependent protein kinase type II subunit alpha (Homo sapiens) (UniProt Q9UQM7); assay: Inhibition of CAMK2-alpha (unknown origin) at 10 uM by [33P]-ATP radiometric assay; in short: as §3
[31] = biological target: Casein kinase I isoform alpha (Homo sapiens) (UniProt P48729); assay: Inhibition of CK1alpha1 (unknown origin) at 10 uM by [33P]-ATP radiometric assay; in short: as §3
MCF7 [32] = assay: Induction of apoptosis in human MCF7 cells assessed as increase of early apoptotic cells after 72 hrs by annexin V-FITC/propidium iodide staining-based flow cytometric method; format: functional, cell-based; in short: as §2
MCF7 [33] = assay: Ratio of increase in late apoptotic cells to early apoptotic cells in human MCF7 cells at 10 uM after 72 hrs by annexin V-FITC/propidium iodide staining-based flow cytometric method; format: functional
MCF7 [34] = assay: Induction of apoptosis in human MCF7 cells assessed as increase of early apoptotic cells at 1 to 10 uM after 72 hrs by annexin V-FITC/propidium iodide staining-based flow cytometric method relative to control; format: functional; in short: as §2
[35] = biological target: Cyclin-dependent kinase 1/Cyclin A1 (Homo sapiens) (UniProt P06493+P78396); assay: Inhibition of CDK1/cyclin A1 (unknown origin) at 10 uM by [33P]-ATP radiometric assay; format: protein-complex assay; in short: as §3

Sequence of Calcium/calmodulin-dependent protein kinase type 1 (Homo sapiens) (Q14012 whole entry, looked up): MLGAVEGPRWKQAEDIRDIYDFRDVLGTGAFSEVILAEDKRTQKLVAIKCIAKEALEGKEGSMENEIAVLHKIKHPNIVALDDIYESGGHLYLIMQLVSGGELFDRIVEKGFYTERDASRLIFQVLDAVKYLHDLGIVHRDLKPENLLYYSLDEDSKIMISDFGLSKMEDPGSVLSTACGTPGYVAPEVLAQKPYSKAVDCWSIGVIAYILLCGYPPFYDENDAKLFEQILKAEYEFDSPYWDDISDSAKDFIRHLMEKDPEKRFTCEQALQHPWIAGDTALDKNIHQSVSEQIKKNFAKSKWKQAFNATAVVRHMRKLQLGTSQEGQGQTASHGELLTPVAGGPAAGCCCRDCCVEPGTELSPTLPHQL
Sequence of Epidermal growth factor receptor (Homo sapiens) (P00533 whole entry): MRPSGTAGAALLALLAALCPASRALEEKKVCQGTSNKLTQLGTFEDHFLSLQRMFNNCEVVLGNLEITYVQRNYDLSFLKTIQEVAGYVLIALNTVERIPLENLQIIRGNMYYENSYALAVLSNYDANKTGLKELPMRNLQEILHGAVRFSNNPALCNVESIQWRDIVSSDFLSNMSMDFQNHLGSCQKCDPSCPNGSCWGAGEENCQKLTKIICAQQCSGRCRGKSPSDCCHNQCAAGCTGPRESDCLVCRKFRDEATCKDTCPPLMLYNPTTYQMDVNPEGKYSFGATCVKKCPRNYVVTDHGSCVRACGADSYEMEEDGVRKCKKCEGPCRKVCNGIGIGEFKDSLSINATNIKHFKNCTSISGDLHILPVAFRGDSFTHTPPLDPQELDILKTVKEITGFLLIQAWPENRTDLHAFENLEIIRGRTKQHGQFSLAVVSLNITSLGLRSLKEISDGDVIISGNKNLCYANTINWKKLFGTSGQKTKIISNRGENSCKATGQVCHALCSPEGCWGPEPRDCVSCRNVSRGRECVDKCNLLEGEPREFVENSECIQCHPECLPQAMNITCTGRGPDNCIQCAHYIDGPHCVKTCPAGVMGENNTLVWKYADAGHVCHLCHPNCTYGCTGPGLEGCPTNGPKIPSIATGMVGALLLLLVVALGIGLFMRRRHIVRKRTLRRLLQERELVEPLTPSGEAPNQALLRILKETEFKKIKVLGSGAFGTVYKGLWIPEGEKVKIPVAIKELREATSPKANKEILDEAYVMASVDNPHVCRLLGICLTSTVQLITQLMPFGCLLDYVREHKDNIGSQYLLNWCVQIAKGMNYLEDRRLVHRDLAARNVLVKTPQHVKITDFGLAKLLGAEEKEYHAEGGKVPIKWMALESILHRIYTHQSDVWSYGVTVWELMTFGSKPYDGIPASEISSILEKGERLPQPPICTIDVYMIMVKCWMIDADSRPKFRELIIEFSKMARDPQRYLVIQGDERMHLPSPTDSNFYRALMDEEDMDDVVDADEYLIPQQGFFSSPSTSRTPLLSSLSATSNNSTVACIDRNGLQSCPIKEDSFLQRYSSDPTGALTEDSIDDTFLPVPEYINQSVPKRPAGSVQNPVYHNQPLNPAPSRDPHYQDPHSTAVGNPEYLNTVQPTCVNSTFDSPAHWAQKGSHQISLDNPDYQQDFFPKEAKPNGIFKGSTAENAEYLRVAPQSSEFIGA
Sequence of Mitogen-activated protein kinase 8 (Homo sapiens) (P45983 whole entry): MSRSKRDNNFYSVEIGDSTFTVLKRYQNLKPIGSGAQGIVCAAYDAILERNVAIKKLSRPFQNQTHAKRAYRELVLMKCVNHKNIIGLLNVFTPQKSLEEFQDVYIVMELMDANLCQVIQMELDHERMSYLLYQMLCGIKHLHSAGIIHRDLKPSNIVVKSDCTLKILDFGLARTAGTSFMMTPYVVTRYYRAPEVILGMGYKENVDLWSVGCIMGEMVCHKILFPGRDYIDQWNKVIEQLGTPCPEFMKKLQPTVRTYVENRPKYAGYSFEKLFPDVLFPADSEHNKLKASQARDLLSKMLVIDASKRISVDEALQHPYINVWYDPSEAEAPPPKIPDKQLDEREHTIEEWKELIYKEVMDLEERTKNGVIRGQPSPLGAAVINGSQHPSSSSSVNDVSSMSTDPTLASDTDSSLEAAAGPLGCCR
Sequence of Calcium/calmodulin-dependent protein kinase type II subunit alpha (Homo sapiens) (Q9UQM7 whole entry, canonical isoform): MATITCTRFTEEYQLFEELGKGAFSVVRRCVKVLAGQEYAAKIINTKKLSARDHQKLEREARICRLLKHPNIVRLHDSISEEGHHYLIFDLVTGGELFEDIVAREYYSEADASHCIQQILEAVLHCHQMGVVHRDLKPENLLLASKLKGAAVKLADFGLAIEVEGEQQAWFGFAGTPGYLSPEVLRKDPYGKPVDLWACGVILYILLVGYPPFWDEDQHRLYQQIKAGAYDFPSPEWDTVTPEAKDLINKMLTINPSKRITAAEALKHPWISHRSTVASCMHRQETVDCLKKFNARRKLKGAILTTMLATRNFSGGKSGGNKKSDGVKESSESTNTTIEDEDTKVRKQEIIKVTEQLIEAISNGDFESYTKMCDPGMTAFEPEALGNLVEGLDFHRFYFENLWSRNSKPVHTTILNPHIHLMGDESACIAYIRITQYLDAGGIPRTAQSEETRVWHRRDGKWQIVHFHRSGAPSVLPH
Sequence of Mast/stem cell growth factor receptor Kit (Homo sapiens) (P10721 whole entry): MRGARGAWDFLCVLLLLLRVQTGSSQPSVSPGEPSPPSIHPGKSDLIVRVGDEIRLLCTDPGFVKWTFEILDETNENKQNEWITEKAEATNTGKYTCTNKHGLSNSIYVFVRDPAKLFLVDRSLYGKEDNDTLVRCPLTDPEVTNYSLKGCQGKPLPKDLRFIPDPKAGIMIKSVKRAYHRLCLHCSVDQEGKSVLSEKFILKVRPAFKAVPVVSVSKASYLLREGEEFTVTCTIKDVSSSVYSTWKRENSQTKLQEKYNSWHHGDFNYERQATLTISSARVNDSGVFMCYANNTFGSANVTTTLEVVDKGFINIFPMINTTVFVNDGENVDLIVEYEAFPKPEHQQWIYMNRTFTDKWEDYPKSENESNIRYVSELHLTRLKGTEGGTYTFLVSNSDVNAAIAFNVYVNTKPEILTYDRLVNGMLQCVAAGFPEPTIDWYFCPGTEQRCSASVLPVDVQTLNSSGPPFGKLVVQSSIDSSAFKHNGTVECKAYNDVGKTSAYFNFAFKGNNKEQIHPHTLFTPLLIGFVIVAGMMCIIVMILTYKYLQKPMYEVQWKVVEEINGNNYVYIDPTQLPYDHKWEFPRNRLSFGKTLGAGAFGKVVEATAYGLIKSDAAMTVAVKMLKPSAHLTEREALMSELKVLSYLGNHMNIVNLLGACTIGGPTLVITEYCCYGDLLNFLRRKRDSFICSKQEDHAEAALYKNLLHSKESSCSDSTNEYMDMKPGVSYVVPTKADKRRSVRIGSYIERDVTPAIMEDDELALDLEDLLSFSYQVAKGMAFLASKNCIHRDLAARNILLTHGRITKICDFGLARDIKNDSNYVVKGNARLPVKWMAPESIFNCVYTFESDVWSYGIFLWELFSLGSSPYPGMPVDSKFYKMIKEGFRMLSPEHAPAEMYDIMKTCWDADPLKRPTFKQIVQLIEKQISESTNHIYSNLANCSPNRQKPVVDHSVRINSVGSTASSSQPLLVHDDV
Sequence of Fibroblast growth factor receptor 1 (Homo sapiens) (P11362 22-822 limits assumed): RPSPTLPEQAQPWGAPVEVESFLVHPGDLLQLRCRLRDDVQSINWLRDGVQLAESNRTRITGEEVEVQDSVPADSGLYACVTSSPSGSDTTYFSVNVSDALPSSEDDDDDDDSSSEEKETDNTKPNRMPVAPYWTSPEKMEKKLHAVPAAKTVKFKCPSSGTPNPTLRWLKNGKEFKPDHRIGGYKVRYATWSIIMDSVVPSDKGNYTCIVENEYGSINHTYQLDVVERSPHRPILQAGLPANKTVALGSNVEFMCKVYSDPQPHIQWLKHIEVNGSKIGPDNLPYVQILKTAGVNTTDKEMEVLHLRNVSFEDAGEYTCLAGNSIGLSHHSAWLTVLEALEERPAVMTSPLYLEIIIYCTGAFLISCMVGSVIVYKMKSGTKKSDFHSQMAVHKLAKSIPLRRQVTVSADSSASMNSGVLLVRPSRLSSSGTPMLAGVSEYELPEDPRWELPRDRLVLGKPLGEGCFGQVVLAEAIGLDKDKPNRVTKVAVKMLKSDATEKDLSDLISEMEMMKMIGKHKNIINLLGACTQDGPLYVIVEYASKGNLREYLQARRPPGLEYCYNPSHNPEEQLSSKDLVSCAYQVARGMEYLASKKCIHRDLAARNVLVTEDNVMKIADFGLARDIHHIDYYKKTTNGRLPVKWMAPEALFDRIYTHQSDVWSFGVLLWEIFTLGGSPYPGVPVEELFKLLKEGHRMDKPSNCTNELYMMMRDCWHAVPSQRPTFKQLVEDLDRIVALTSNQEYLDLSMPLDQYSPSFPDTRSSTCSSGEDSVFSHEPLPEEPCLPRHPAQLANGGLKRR
Sequence of Mitogen-activated protein kinase 3 (Homo sapiens) (P27361 whole entry): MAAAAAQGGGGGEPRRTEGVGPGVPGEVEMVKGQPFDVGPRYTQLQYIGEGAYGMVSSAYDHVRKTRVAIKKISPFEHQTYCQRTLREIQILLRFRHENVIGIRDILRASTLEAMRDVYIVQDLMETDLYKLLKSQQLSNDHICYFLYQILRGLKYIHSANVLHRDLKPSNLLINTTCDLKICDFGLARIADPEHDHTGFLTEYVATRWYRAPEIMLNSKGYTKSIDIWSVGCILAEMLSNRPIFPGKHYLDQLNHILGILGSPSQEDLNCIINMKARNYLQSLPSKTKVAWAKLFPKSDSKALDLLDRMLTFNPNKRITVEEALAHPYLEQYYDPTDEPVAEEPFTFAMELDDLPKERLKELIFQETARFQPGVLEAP
Sequence of Casein kinase I isoform alpha (Homo sapiens) (P48729 2-337 limits assumed): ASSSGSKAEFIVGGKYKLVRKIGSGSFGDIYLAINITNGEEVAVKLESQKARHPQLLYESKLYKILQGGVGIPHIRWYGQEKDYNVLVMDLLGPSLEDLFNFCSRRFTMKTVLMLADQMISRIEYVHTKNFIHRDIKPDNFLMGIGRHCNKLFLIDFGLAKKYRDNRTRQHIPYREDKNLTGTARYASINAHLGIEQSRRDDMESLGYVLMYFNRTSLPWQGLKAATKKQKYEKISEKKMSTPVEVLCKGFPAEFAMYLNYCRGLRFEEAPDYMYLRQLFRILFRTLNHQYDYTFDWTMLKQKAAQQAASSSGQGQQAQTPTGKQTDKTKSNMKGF

SMILES | IC50 [1] | Activity (MCF7 [2]) | Activity (MCF7 [3]) | viability at 10 µM (MCF7 [4]) | IC50 (HCT-116) | Activity (MCF7 [5]) | Activity (MCF7 [6]) | Activity (MCF7 [7]) | IC50 (K562) | IC50 (MCF7 [9]) | Activity (MCF7 [10]) | viability at 5 µM (MCF7 [11]) | Activity (MCF7 [12]) | Activity (MCF7 [13]) | Activity (MCF7 [14]) | IC50 (A2780) | viability at 1 µM (MCF7 [16]) | inhibition [17] | inhibition [18] | inhibition [19] | also measured
CC(Nc1nc2nc3ccccc3nc2c(=O)[nH]1)c1ccccc1 (stereo not drawn) | > 50000 nM | 22.1% | 10.5% | 45.8% | 140 nM | 9.7% | 14.4% | 4% | > 50000 nM | 160 nM | 5.1% | 71.2% | 14.1% | 7.9% | 32% | 340 nM | 63.4% |  |  |  | fold change (FC) (MCF7 [8]): 13; fold change (FC) (MCF7 [15]): >2
COc1ccc2nc3nc(NCc4ccc(CN5CCN(C)CC5)cc4)[nH]c(=O)c3nc2c1 |  | 8.1% | 3.7% | 72.2% | 50 nM | 4.1% | 6.2% | 9.7% | > 50000 nM | 40 nM | 18.6% | 72.3% | 5% | 16.3% | 5.4% | 50 nM | 78.4% | 8% | -7% | -9% | inhibition [20]: -6%; inhibition [21]: 19%; inhibition [22]: -2%; inhibition [23]: 7%; inhibition [24]: 2%; inhibition [25]: -10%; inhibition [26]: -7%; inhibition [27]: 12%; inhibition [28]: 12%; inhibition [29]: 25%; inhibition [30]: 8%; inhibition [31]: -1%
O=c1[nH]c(NCc2ccc(CN3CCOCC3)cc2)nc2nc3ccc(Cl)cc3nc12 | 40200 nM | 11.2% | 3.2% | 58% | 310 nM | 7.8% | 19.3% | 2.9% | > 50000 nM | 200 nM | 4% | 74.1% | 14% | 6.3% | 16.4% | 190 nM | 82.6% |  |  |  | Activity (MCF7 [32]): Dose-dependent effect; Ratio (MCF7 [33]): 7; fold change (FC) (MCF7 [34]): 2
O=c1[nH]c(NCc2ccc(CN3CCCCC3)cc2)nc2nc3ccccc3cc12 | 39000 nM |  |  |  | 13000 nM |  |  |  | 9970 nM | 11600 nM |  |  |  |  |  | 10100 nM |  | -4% | -7% | 32% | inhibition [21]: 5%; inhibition [22]: 33%; inhibition [23]: -1%; inhibition [24]: 0%; inhibition [35]: 18%; inhibition [26]: 4%; inhibition [28]: -5%; inhibition [29]: -3%; inhibition [30]: 1%; inhibition [31]: -6%
